1 molecule from ChEMBL document CHEMBL4732206, “Novel diaryl-2H-azirines: Antitumor hybrids for dual-targeting tubulin and DNA” (Eur J Med Chem, 2021) can be followed below.

Active and inactive are the calls of the source. No cut-off for these calls is given here.

The subject of test [1] is HeLa. Put plainly: Induction of cell cycle arrest in human HeLa cells assessed as upregulation of p-histone-H3 protein expression at 0.8 to 3.2 uM by Western blot analysis. It is filed as functional, cell-based. The following applies: dose 0.8-3.2 µM. Summed up:
(§1)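 HeLa cells were treated with graded concentrations or DMSO, washed in PBS and lysed. Protein was measured by BCA, separated by SDS-PAGE and transferred to PVDF. Membranes were blocked in 5% BSA/TBST, incubated with primary antibodies overnight at 4 °C, then with HRP secondary antibodies. Bands were detected by chemiluminescence.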

The subject of test [2] is HeLa. Kind of test: Induction of cell cycle arrest in human HeLa cells assessed as upregulation of BubR1 protein expression at 0.8 to 3.2 uM by Western blot analysis. Particulars: dose 0.8-3.2 µM. It counts as functional, cell-based. Summed up: as §1
A general note: A western blot detects proteins with antibodies after separation by electrophoresis.

Test [3] has as its system Jurkat. Kind of test: Induction of DNA damage in human Jurkat cells at 100 to 400 nM incubated for 48 hrs by EB staining based analysis. It counts as functional, cell-based. Particulars: dose 100-400 nM. Summed up:
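Jurkat cells were exposed to graded concentrations, MMC 200 nM positive control or DMSO for 48 h at 37 °C, with work done in darkness. Cells were embedded in LM agarose on comet slides and lysed for 2 h at 4 °C. Slides were unwound in 1 mM EDTA/200 mM NaOH for 30 min, electrophoresed at 25 V for 15 min, stained with ethidium bromide and imaged by fluorescence microscopy. Tail moment was scored.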

For test [4], the system named is HeLa. Put plainly: Induction of apoptosis in human HeLa cells assessed as necrotic cells at 1 uM incubated for 48 hrs by annexin-V-FITC and PI staining based flow cytometry analysis (reference value: 0.18 %). It is filed as functional. In general terms: Flow cytometry measures light scatter and fluorescence of single cells or particles in a stream.
Test [5] has as its system A2780. Kind of test: Antitumor activity against human A2780 cells xenografted in Balb/c mouse assessed as tumor growth inhibition administered every two days by caliper analysis. It counts as functional. Particulars: dose 25-50 mg/kg. Summed up: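 Nude mice carried A2780 cells implanted in PBS in the right flank. When tumors reached 100 mm³, mice were randomized into four groups (n = 10): vehicle, 25 or 50 mg/kg test compound, and PTX 10 mg/kg. Dosing was every two days; vehicle was 10% castor oil and 10% DMSO in PBS. Volume (π/6 × length × width²) and body weight were measured by caliper and scale at each dose. Tumors were excised and weighed at the end.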
On the technique in general: A xenograft is tissue or cells of one species grown in another, often human tumour cells in immunodeficient mice.

In test [6] the test system is HeLa. Kind of test: Induction of cell cycle arrest in human HeLa cells assessed as increase in accumulation of cells at G2/M phase incubated for 24 hrs by PI staining based flow cytometry analysis. It counts as functional. The following applies: dose 0.4-3.2 µM. Summed up: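 HeLa cells were grown for 24 h, then treated with graded concentrations or DMSO for 24 h. Cells were fixed in 75% ethanol at −20 °C overnight, treated with RNase A and stained with PI in PBS in the dark at room temperature. DNA content was measured by flow cytometry.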

The test system of test [7] is HeLa. Kind of test: Induction of apoptosis in human HeLa cells assessed as late apoptotic cells at 4 uM incubated for 48 hrs by annexin-V-FITC and PI staining based flow cytometry analysis (reference value: 0.23 %). It counts as functional.
Test [8] concerns HeLa. Put plainly: Induction of apoptosis in human HeLa cells assessed as viable cells at 2 uM incubated for 48 hrs by annexin-V-FITC and PI staining based flow cytometry analysis (reference value: 97.34 %). It counts as functional. The following applies: read-out: Activity.
In test [9] the target is Tubulin (Homo sapiens) (UniProt P68371+Q9H4B7+P0DPH7+P68366+Q13509+Q71U36+P04350+Q3ZCM7+P07437+P68363+Q9BQE3+Q6PEY2+Q13885+Q9BVA1+Q9BUF5). Put plainly: Inhibition of tubulin polymerization in human HeLa cells assessed as shrink in cell border at 100 to 200 nM incubated for overnight by DAPI staining based immunofluorescence assay. Particulars: dose 100-200 nM. A digest of the protocol: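 HeLa cells were treated overnight with a range of concentrations or DMSO. Cells were fixed in methanol, permeabilized with 0.1% Triton X-100 and blocked in 3% BSA for 1 h. They were stained with α-tubulin monoclonal antibody overnight at 4 °C, then Alexa 488 secondary antibody, with DAPI counterstain for 10 min. Images were taken by confocal microscopy.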

The subject of test [10] is HeLa. Kind of test: Inhibition of colony formation in human HeLa cells incubated for 48 hrs followed by replacement with fresh medium and further incubation for 7 to 10 days by gentian violet staining based assay. It counts as functional, cell-based. Particulars: dose 0.5-8 µM. A digest of the protocol: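 HeLa cells in six-well plates were grown for 24 h at 37 °C, then treated with graded concentrations or DMSO for 48 h. Medium was replaced with fresh medium for a further 7–10 days. Colonies were stained with gentian violet for 30 min, washed with PBS and counted relative to control.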

In test [11] the test system is HeLa. Kind of test: Induction of apoptosis in human HeLa cells assessed as viable cells at 8 uM incubated for 48 hrs by annexin-V-FITC and PI staining based flow cytometry analysis (reference value: 97.34 %). Particulars: read-out: Activity. It counts as functional.
For test [12], the system named is HeLa. Kind of test: Induction of apoptosis in human HeLa cells assessed as upregulation of PARP cleavage by Western blot analysis. It counts as functional, cell-based. The following applies: dose 2-8 µM. Summed up:
as §1

Test [13] concerns HUVEC. Kind of test: Antiangiogenic activity in HUVEC assessed as disruption of capillary structure incubated for 12 hrs by matrigel-based microscopic analysis. It is filed as functional, cell-based. The following applies: Homo sapiens, dose 75-150 nM. Summed up: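 Matrigel polymerized at 37 °C for 2 h, then HUVECs in DMEM were seeded on it. Cells were treated with a range of compound concentrations or DMSO vehicle for 12 h at 37 °C. Capillary-like tubes were photographed through an inverted microscope.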

Test [14] relates to HeLa. Kind of test: Induction of apoptosis in human HeLa cells assessed as necrotic cells at 8 uM incubated for 48 hrs by annexin-V-FITC and PI staining based flow cytometry analysis (reference value: 0.18 %). It counts as functional.

As for `COc1ccc(C2N=C2c2cc(OC)c(OC)c(OC)c2)cc1F` (centres undefined), the outcome in test [1], in test [2] and in [3] was Active. Moreover, the Activity in test [4] is 0.28%; in test [6], “Dose-dependent effect”; in test [7] it was 7.52%; in test [12] it was “Dose-dependent effect”; in test [13], “Dose-dependent effect”; in test [14], 2.14%. The TGI result in test [5] was “Dose-dependent effect”. Besides, in [8], the viability at 2 µM worked out at 74.7%. Also, the inhibition result in [9] was “Active”. In test [10], the inhibition result is “Dose-dependent effect”. In test [11], the viability at 8 µM is 39.6%.
